Measurements collected from several papers.
Lines come from different studies, so protocols differ. pIC50: −log10 of the molar value.
Read-out: cell growth or viability

SMILES | cell line | assay | setting | quantity | result
Cc1ccc(S(=O)(=O)n2cc(/C=N/NC(=O)c3ccco3)c3ccccc32)cc1 | MCF-10A | MTT | 48 h | pIC50 | < 4.30
O=C1C(=O)N(CCn2ncc3c(=O)[nH]cnc32)c2ccccc21 | BALB/3T3 clone A31 | SRB | 72 h | IC50 | 23.1 µg/mL
N#Cc1ccc(-c2cc(CNc3cccc4cccnc34)on2)cc1 | K562 | MTS | 72 h | pIC50 | 4.95
Cc1ncsc1-c1ccc([C@H](C)NC(=O)[C@@H]2C[C@@H](O)CN2C(=O)[C@@H](NC(=O)CN2CCN(c3cc(-c4ccccc4O)nnc3N)CC2)C(C)(C)C)cc1 | VCaP | ATP luminescence | 7 days | pIC50 | 8.04
N#Cc1ccc(-c2cc(COc3cc(C(F)(F)F)nc4ccccc34)on2)cc1 | K562 | MTS | 72 h | pIC50 | 4.08
COc1cccc2c1C(=O)c1c(O)c3c(c(O)c1C2=O)C[C@@](O)(C(=O)CO)C[C@@H]3O[C@H]1C[C@H](N)[C@H](O)[C@H](C)O1 | MDCK | neutral red | 48 h | pIC50 | 4.15
Cc1ccc(S(=O)(=O)n2cc(/C=N/NC(=O)c3cccc(Cl)c3)c3ccccc32)cc1 | MCF-10A | MTT | 48 h | pIC50 | < 4.30
CC(C)[C@@H](C)NC(=O)c1cc(-c2cc3ccccc3n2C)cc(C(=O)NCCc2ccccn2)n1 | JHH7 | CCK-8 |  | pIC50 | 4.60
NC(=S)N/N=C1\C(=O)N(CCn2ncc3c(=O)[nH]cnc32)c2ccc(Cl)cc21 | BALB/3T3 clone A31 | SRB | 72 h | IC50 | 14.3 µg/mL
CC(C)(C)[C@H](NC(=O)/C=C/c1ccc(OP(=O)(O)O)cc1)C(=O)N1CCC[C@H]1C(=O)N(c1ccccc1)c1ccc(I)cc1 | JHH7 | CCK-8 |  | pIC50 | 5.51
COc1cc([C@@H]2c3cc4c(cc3[C@@H](O[C@@H]3O[C@@H]5CO[C@@H](C)O[C@H]5[C@H](O)[C@H]3O)[C@H]3COC(=O)[C@H]23)OCO4)cc(OC)c1O | K562 | MTS | 72 h | pIC50 | 7.52
CC(=O)c1ccc2cc(S(=O)(=O)Nc3ccccc3Cl)ccc2c1 | MDCK | neutral red | 48 h | pIC50 | 4.90
CNC(=O)c1cc(Oc2ccc(NC(=O)Nc3ccc(Cl)c(C(F)(F)F)c3)cc2)ccn1 | BALB/3T3 clone A31 | SRB | 72 h | IC50 | 0.42 µg/mL
Cc1ccc(S(=O)(=O)n2cc(/C=N/NC(=O)c3cc4ccccc4cc3O)c3ccccc32)cc1 | MCF-10A | MTT | 48 h | pIC50 | < 4.30
CC(=O)c1ccc2cc(S(=O)(=O)Nc3ccc(Br)cc3)ccc2c1 | MDCK | neutral red | 48 h | pIC50 | 4.02
COc1cccc2c1C(=O)c1c(O)c3c(c(O)c1C2=O)C[C@@](O)(C(=O)CO)C[C@@H]3O[C@H]1C[C@H](N)[C@H](O)[C@H](C)O1 | NCI-H446 | SRB |  | pIC50 | 6.10
O=C1C(=O)N(CCn2ncc3c(=O)[nH]cnc32)c2ccc(F)cc21 | BALB/3T3 clone A31 | SRB | 72 h | IC50 | 19.6 µg/mL
Cc1ccc(S(=O)(=O)n2cc(/C=N/NC(=O)c3ccccc3Br)c3ccccc32)cc1 | MCF-10A | MTT | 48 h | pIC50 | < 4.30
Nc1ccn([C@@H]2O[C@H](CO)[C@@H](O)C2(F)F)c(=O)n1 | 4T1 | MTT | 24 h | IC50 | 5.78 µg/mL
C=CC(C)(C)c1[nH]cnc1/C=C1/NC(=O)[C@H](C(C)C)NC1=O | NCI-H446 | SRB |  | pIC50 | 5.70
COc1ccc(NS(=O)(=O)c2ccc3cc(C(C)=O)ccc3c2)cc1 | MDCK | neutral red | 48 h | pIC50 | 4.74
Cc1ccc(S(=O)(=O)n2cc(/C=N/NC(=O)c3ccc(C(F)(F)F)cc3)c3ccccc32)cc1 | MCF-10A | MTT | 48 h | pIC50 | < 4.30
Nc1nnc(-c2ccccc2O)cc1N1CC2CCC(C1)N2c1ccnc(F)c1 | VCaP | ATP luminescence | 7 days | pIC50 | < 6.00
CCOC(=O)c1c(C)nc2ccc(-c3ccc(F)cc3F)cc2c1O | MCF-10A | MTT | 48 h | pIC50 | ≤ 4.00
FC(F)(F)c1cc(OCc2cc(-c3ccc(Cl)cc3Cl)no2)c2ccccc2n1 | K562 | MTS | 72 h | pIC50 | < 4.00
O=C1C(=O)N(CCn2ncc3c(=O)[nH]cnc32)c2ccc(Cl)cc21 | BALB/3T3 clone A31 | SRB | 72 h | IC50 | 11.4 µg/mL
Cc1ccc(S(=O)(=O)n2cc(/C=N/NC(=O)c3ccccc3C)c3ccccc32)cc1 | MCF-10A | MTT | 48 h | pIC50 | < 4.30
CN1CCC(NC2CCc3[nH]c4c(C(N)=O)ccc(-c5ccccc5Cl)c4c3C2)CC1 (stereo not drawn) | NCI-H446 |  | 96 h | pIC50 | 8.10
Cc1ccc(S(=O)(=O)n2cc(/C=N/NC(=O)Cc3cc(F)cc(F)c3)c3ccccc32)cc1 | MCF-10A | MTT | 48 h | pIC50 | < 4.30
CC(C)=CCc1ncc(/C=C2\NC(=O)[C@H](C(C)C)NC2=O)[nH]1 | NCI-H446 | SRB |  | pIC50 | < 4.82
